Reference: PMC4285624 (Biochemical pharmacology, 2014)

What was measured:
[1] = target: Full length, heterotrimeric human RPA (fl-RPA) (Homo sapiens, UniProt P27694); experiment: EMSA of full length RPA binding to ssDNA; type: biochemical; conditions: read-out: In vitro IC50, RPA-DNA binding, compounds titrated 1–125 μM
Procedure, shortened: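 Recombinant full-length heterotrimeric human RPA (50 nM, E. coli-expressed) was preincubated 30 min with DMSO-dissolved compound (DMSO ≤5%). Bound and free DNA were separated on 6% native gels and quantified by phosphorimager. IC50 came from nonlinear regression; three independent determinations.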

[2] = target: RPA DBD-A/B (Homo sapiens, UniProt P27694); experiment: EMSA of RPA DBD-A/B binding to DNA; type: biochemical; conditions: 150 nM DBD-A/B, compounds 25–100 μM
Chain of RPA DBD-A/B (P27694 181-432): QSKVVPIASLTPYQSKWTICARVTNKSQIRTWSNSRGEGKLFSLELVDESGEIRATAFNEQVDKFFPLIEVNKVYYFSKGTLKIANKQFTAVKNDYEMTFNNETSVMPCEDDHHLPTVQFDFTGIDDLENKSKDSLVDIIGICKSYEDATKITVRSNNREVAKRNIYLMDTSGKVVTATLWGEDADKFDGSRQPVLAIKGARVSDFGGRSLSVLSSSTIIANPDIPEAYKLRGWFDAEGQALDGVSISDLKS
Procedure, shortened: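 The RPA181–432 DBD-A/B fragment was expressed in E. coli BL21(DE3) as a SUMO-His6 fusion (0.5 mM IPTG, 3 h, 37 °C). It was Ni-NTA purified, SUMO-cleaved with ULP1, and polished by size exclusion. Protein was preincubated 30 min with compound, then mixed with 2.5 nM 5′-32P 34-base DNA for 5 min at room temperature. Products were run on 6% native gels at 4 °C and quantified by phosphorimager.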

[3] = tested on: peripheral blood lymphocytes; conditions: cited from earlier work
[4] = cited from earlier work
[5] = tested on: lung cancer cell line; conditions: cited from earlier work

Chain of Full length, heterotrimeric human RPA (fl-RPA) (P27694 whole entry): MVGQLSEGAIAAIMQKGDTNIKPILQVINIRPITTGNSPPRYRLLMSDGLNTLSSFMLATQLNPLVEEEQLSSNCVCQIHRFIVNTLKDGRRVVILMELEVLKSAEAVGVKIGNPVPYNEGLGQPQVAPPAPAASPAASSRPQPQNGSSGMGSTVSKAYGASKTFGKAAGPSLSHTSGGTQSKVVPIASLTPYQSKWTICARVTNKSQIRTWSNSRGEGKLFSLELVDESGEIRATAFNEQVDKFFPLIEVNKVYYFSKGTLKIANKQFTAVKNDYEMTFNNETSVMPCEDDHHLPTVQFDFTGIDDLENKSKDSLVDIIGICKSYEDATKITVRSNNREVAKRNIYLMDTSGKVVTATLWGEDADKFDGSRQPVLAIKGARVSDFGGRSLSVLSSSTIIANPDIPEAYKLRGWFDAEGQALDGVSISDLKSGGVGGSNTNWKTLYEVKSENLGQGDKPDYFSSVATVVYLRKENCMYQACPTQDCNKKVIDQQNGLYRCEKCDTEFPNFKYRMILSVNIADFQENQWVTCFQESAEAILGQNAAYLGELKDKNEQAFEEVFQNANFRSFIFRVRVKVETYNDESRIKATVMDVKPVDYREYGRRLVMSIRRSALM
Chain of Full length, heterotrimeric human RPA (fl-RPA) (P15927 whole entry partner): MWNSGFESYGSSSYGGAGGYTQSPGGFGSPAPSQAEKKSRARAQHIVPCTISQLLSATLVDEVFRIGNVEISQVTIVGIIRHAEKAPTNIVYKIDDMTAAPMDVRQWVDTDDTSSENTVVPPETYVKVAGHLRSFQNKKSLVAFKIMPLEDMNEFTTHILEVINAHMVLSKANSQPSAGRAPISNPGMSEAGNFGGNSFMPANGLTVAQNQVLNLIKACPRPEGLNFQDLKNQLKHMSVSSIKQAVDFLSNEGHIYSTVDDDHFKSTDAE
Chain of Full length, heterotrimeric human RPA (fl-RPA) (P35244 whole entry partner): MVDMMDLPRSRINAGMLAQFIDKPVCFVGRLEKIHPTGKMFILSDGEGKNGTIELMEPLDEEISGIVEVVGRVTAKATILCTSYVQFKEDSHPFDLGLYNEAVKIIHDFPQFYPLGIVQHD

IC50 [1]: 38 µM
inhibition of RPA DBD-A/B-DNA interaction [2]: inhibit RPA DBD-A/B-DNA interaction
SMILES: CCOc1ccc2cc(C3CC(c4ccc(Br)cc4)=NN3C(=O)CCC(=O)O)c(Cl)nc2c1 (stereo not drawn) [TDRL-505]
cytotoxic effects on peripheral blood lymphocytes [3]: minimal cytotoxic effects
cell cycle effect [4]: G1 cell cycle arrest
synergy with Pt ([5]; lung cancer cell line, published data): synergy
synergy with etoposide ([5]; lung cancer cells, flow cytometry based Annexin-PI staining assay): highly synergistic
